Where only a bound is given, the exact number is not on record here.

The values below come from ChEMBL document CHEMBL1123400, “Synthesis and biological activity of certain nucleoside and nucleotide derivatives of pyrazofurin” (1986).

The test system of one assay is B16. Put plainly: In vitro inhibitory effect on growth of B16 melanoma cells. The class given is functional. To be noted: Mus musculus, read-out: ID50 (the source's name). An outline of the steps: (§1)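 Monolayers were seeded at 2.5 × 10^4 cells/well and grown 24 h at 37 °C, 5% CO2. Lewis lung cells were kept in RPMI-1640 with 5% fetal calf serum; B16 cells in MEM with 10% FCS, nonessential amino acids, 1 mM pyruvate and vitamins. Medium was replaced with compound at log concentrations 1 × 10^-10 to 1 × 10^-4 M. After 72 h, cells were PBS-washed, trypsinized and Coulter-counted. ID50 is 50% growth inhibition versus controls, averaged over two to three determinations.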

Assay [1] relates to Lewis lung carcinoma cell line. Put plainly: In vitro inhibitory effect on growth of lewis lung carcinoma cells. The class given is functional. To be noted: Mus musculus, read-out: ID50 (the source's name). An outline of the steps: as §1
Assay [2] deals with L1210. As to the kind of experiment: In vitro inhibitory effect on growth of L1210 leukemia cells. To be noted: Mus musculus, read-out: ID50 (the source's name). It is filed as functional. In a few lines:
(§2)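 Suspension cells in RPMI-1640 with 10% FBS and 20 mM Hepes were seeded at 1 × 10^5 cells/mL. Filter-sterilized compound was added in duplicate at log concentrations 1 × 10^-10 to 1 × 10^-4 M. After 48 h at 37 °C, cells were Coulter-counted. ID50 is 50% growth inhibition versus untreated controls, averaged over two to three determinations.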

Assay [3] concerns P388. Put plainly: In vitro inhibitory effect on growth of P388 leukemia cells. It is filed as functional. The note with it: Mus musculus, read-out: ID50 (the source's name). In a few lines: as §2
The next assay concerns Vero. Put plainly: Maximum tolerated concentration against Vero cells. The class given is functional, Chlorocebus sabaeus. An outline of the steps:
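Single uninfected confluent Vero monolayer wells were exposed alongside the antiviral wells, final 5 × 10^-6 to 5 × 10^-3 M, for 72 h at 37 °C, 5% CO2. Cytotoxicity was any microscopically visible change in morphology or monolayer density (lysis, rounding, detachment). MTC is the […].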

The next assay relates to Human alphaherpesvirus 2. As to the kind of experiment: In vitro antiviral activity against herpes simplex virus type 2 (HSV-2) in Vero cells. The class given is functional. The note with it: Human alphaherpesvirus 2, Vero; read-out: ED50 (the source's name). In a few lines:
(§3)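 Confluent Vero monolayers (4 × 10^4 cells/well, grown 24 h at 37 °C in EMEM with 10% newborn bovine serum) were infected with virus: HSV-2 at 100, measles at 100, para-3 at 60 TCID50/well. After 30 min adsorption at 37 °C, compound was added in seven 0.5-log steps, final 5 × 10^-6 to 5 × 10^-3 M (active ones 5 × 10^-7 to 5 × 10^-4 M), duplicate wells.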

In the next assay the test system is Measles morbillivirus. Put plainly: In vitro antiviral activity against measles virus in Vero cells. To be noted: read-out: ED50 (the source's name). The class given is functional. An outline of the steps: as §3
A further assay deals with Human respirovirus 3. As to the kind of experiment: In vitro antiviral activity against parainfluenza type 3 virus in Vero cells. The class given is functional. The note with it: Human respirovirus 3, Vero; read-out: ED50 (the source's name). An outline of the steps: as §3
For a further assay, the system named is Vaccinia virus. Put plainly: In vitro antiviral activity against vaccinia virus in Vero cells. The class given is functional. To be noted: Orthopoxvirus vaccinia, read-out: ED50 (the source's name).
The subject of assay [4] is P388. As to the kind of experiment: In vitro inhibitory effect on growth of P388 leukemia cell. To be noted: Mus musculus, read-out: ID50 (the source's name). It is filed as functional. In a few lines:
as §2

Assay [5] can be described thus: In vitro inhibitory effect on growth of […] cells. It is filed as functional. The note with it: Mus musculus; read-out: ID50 (the source's name). In a few lines:
as §1

Assay [6] relates to Lewis lung carcinoma cell line. As to the kind of experiment: In vitro inhibitory effect on growth of lewis lung carcinoma cells. To be noted: Mus musculus, read-out: ID50 (the source's name). The class given is functional. An outline of the steps:
as §1

Assay [7] deals with L1210. As to the kind of experiment: In vitro inhibitory effect on growth of L1210 leukemia cells. The class given is functional. To be noted: Mus musculus, read-out: ID50 (the source's name). In a few lines:
as §2

Assay [8] deals with P388. As to the kind of experiment: In vitro inhibitory effect on growth of P388 leukemia cells. The class given is functional. To be noted: Mus musculus, read-out: ID50 (the source's name). In a few lines: as §2

For `NC(=S)c1[nH]nc([C@@H]2O[C@H](CO)[C@@H](O)[C@H]2O)c1OCc1ccccc1`, the IC50 (with B16; in assay [1]; with L1210 [2]; in the assay with P388 [3]) was above 100 µM throughout. Also, the MTC in the assay with Vero was above 5 mM. For the same compound, the EC50 in the assay on Human alphaherpesvirus 2 is 2800 µM; with Measles morbillivirus, 500 µM; in the assay with Human respirovirus 3, above 5000 µM; in the assay on Vaccinia virus it was 2100 µM.

`NC(=O)c1[nH]nc([C@@H]2O[C@H](COP(=O)([O-])[O-])[C@@H](O)[C@H]2O)c1OCc1ccccc1.[Na+].[Na+]`: the results for the IC50 in the assay with L1210 [2] and in the assay on P388 [3] were 130 µM and 94 µM, respectively. For the same compound, the MTC in the assay with Vero is above 5 mM. Moreover, the EC50 in the assay on Human alphaherpesvirus 2, in the assay with Measles morbillivirus, in the assay with Human respirovirus 3 and in the assay with Vaccinia virus was above 5000 µM throughout.

Take `COc1c([C@@H]2O[C@H](CO)[C@@H](O)[C@H]2O)nn(C)c1C(N)=O`: the IC50 in the assay on L1210 [2] and with P388 [4] was above 100 µM in each case. In the assay with Vero, this compound came in with an MTC of 5 mM. Moreover, the EC50 with Human alphaherpesvirus 2 is 3200 µM; with Measles morbillivirus, above 5000 µM; with Human respirovirus 3, above 5000 µM; in the assay on Vaccinia virus, 5000 µM.

For `CCOP(=O)(O)OC[C@H]1O[C@@H](C2=NNC(C(N)=O)C2=O)[C@H](O)[C@@H]1O` (some centres not stated), the IC50 worked out at 0.23 µM with B16, 0.0007 µM in [1], 0.0039 µM in the assay with L1210 [2] and 0.0032 µM in the assay with P388 [3]. In the assay on Vero, this compound showed an MTC above 5 mM. In addition, the EC50 with Human alphaherpesvirus 2 was 590 µM; with Measles morbillivirus, 97 µM; in the assay on Human respirovirus 3, 80 µM; in the assay on Vaccinia virus it was 26 µM.

Take `NC(=O)C1NN=C([C@@H]2O[C@H](CO)[C@@H](O)[C@H]2O)C1=O` (some centres not stated): the IC50 in the assay with B16 worked out at 0.063 µM; in assay [1], 0.0018 µM; with L1210 [2], 0.0032 µM; with P388 [3], 0.0033 µM. In addition, in the assay with Vero, the MTC turned out to be 1.6 mM. For the same compound, the EC50 was 20 µM in the assay on Human alphaherpesvirus 2, 9.6 µM in the assay with Measles morbillivirus, 3 µM in the assay on Human respirovirus 3 and 2.8 µM in the assay with Vaccinia virus.

For `N=C(N)C1NN=C([C@@H]2O[C@H](CO)[C@@H](O)[C@H]2O)C1=O` (some centres not stated), the IC50 was above 100 µM in the assay with B16, 89 µM in [1], 79 µM in the assay on L1210 [2] and above 100 µM with P388 [3]. The compound also gave an MTC in the assay with Vero above 5 mM. Besides, the EC50 was 3100 µM in the assay on Human alphaherpesvirus 2, 5000 µM with Measles morbillivirus and above 5000 µM in the assay on Vaccinia virus.

Regarding `CN1N=C([C@@H]2O[C@H](CO)[C@@H](O)[C@H]2O)C(=O)C1C(N)=O` (some centres not stated), the IC50 with L1210 [2] came to 15 µM; with P388 [3] it was 17 µM. Besides, the MTC with Vero is above 5 mM. Also, the EC50 with Human alphaherpesvirus 2 was above 5000 µM; with Measles morbillivirus it was above 5000 µM; in the assay on Human respirovirus 3 it was above 5000 µM; in the assay on Vaccinia virus it was 1600 µM.

Regarding `COc1c([C@@H]2O[C@H](CO)[C@@H](O)[C@H]2O)n[nH]c1C(N)=O`, the results for the IC50 in the assay on L1210 [2] and in the assay with P388 [3] were 29 µM and 40 µM, respectively. Further, in the assay on Vero, the MTC is above 5 mM. Also, the EC50 in the assay on Human alphaherpesvirus 2 is above 5000 µM; in the assay on Measles morbillivirus, above 5000 µM; in the assay with Human respirovirus 3 it was above 5000 µM; with Vaccinia virus it was 2800 µM.

On to `N/C(=N/O)c1[nH]nc([C@@H]2O[C@H](CO)[C@@H](O)[C@H]2O)c1OCc1ccccc1`, for which the IC50 in the assay with L1210 [2] and with P388 [3] was above 100 µM in each case. Further, the MTC in the assay on Vero was above 5 mM. Besides, the EC50 in the assay with Human alphaherpesvirus 2, in the assay on Measles morbillivirus, in the assay on Human respirovirus 3 and in the assay with Vaccinia virus was above 5000 µM throughout.

As to `COP(=O)(OC)OC[C@H]1O[C@@H](C2=NNC(C(N)=O)C2=O)[C@H](O)[C@@H]1O` (some centres not stated), the IC50 in the assay on B16 was found to be 2.3 µM; in assay [1] it was 0.01 µM; with L1210 [2], 0.0058 µM; with P388 [3], 0.012 µM. In addition, the MTC in the assay on Vero was above 5 mM. Besides, the EC50 is above 5000 µM in the assay on Human alphaherpesvirus 2, 1400 µM with Measles morbillivirus, 1000 µM with Human respirovirus 3 and 280 µM in the assay with Vaccinia virus.

In the case of `NC(=O)c1[nH]nc([C@@H]2O[C@H](CO)[C@@H](O)[C@H]2O)c1OCc1ccccc1`, the figures for the IC50 in the assay with L1210 [2] and in the assay on P388 [3] were 75 µM and 62 µM, respectively. Further, in the assay on Vero, the MTC was above 5 mM. Further, the EC50 in the assay on Human alphaherpesvirus 2 is above 5000 µM; in the assay with Measles morbillivirus, 1300 µM; with Human respirovirus 3 it was above 5000 µM; in the assay on Vaccinia virus, above 5000 µM.

As to `N#CC1NN=C([C@@H]2O[C@H](CO)[C@@H](O)[C@H]2O)C1=O` (some centres not stated), the IC50 in the assay on B16 was found to be 72 µM; in assay [1], 28 µM; in the assay on L1210 [2], 13 µM; in the assay on P388 [3] it was 45 µM. In the assay on Vero, this compound had an MTC above 5 mM. For the same compound, the EC50 in the assay on Human alphaherpesvirus 2 was above 5000 µM; in the assay on Measles morbillivirus, 5000 µM; with Human respirovirus 3, above 5000 µM; in the assay on Vaccinia virus, 5000 µM.

For the compound `NC(=O)c1[nH]nc(C2O[C@H](COP(=O)(O)O)[C@H](O)[C@@H]2O)c1O` (some centres not stated), the IC50 with B16 turned out to be 0.24 µM; in assay [1], 0.005 µM; in the assay on L1210 [2] it was 0.0027 µM; in the assay with P388 [3], 0.001 µM. In the assay on Vero, this compound came in with an MTC above 5 mM. The EC50 in the assay with Human alphaherpesvirus 2 was 23 µM; with Measles morbillivirus it was 20 µM; in the assay with Human respirovirus 3, 6.3 µM; in the assay on Vaccinia virus it was 4 µM.

For `NC(=O)c1[nH]nc(C2O[C@@H](COP(=O)(O)OP(=O)(O)OC[C@H]3OC(n4cnc5c(N)ncnc54)[C@H](O)[C@@H]3O)[C@H](O)[C@@H]2O)c1O` (some centres not stated), the IC50 in assay [5] was found to be 0.6 µM; in assay [6] it was 0.0048 µM; in the assay with L1210 [7], 0.004 µM; in the assay with P388 [8], 0.0088 µM. In the assay on Vero, this compound returned an MTC of 5 mM. Further, the EC50 came out at 10 µM with Human alphaherpesvirus 2, 16 µM with Measles morbillivirus, 5 µM in the assay with Human respirovirus 3 and 9 µM with Vaccinia virus.

Turning to `NC(=O)c1[nH]nc(C2OC3COP(=O)(O)O[C@@H]3[C@@H]2O)c1O` (some centres not stated), the IC50 in the assay on B16 was found to be 6.3 µM; in assay [1] it was 1.7 µM; with L1210 [2], 2.5 µM; with P388 [3] it was 4.4 µM. The same compound returned an MTC in the assay on Vero above 5 mM. For the same compound, the EC50 was 130 µM in the assay with Human alphaherpesvirus 2, above 5000 µM with Measles morbillivirus, 500 µM with Human respirovirus 3 and 250 µM in the assay on Vaccinia virus.

In the case of `NC(=O)c1ncn([C@@H]2O[C@H](CO)[C@@H](O)[C@H]2O)n1` [RIBAVIRIN], the MTC in the assay on Vero is above 5 mM. The EC50 with Human alphaherpesvirus 2 is 190 µM; in the assay on Measles morbillivirus, 99 µM; in the assay with Human respirovirus 3 it was 160 µM; in the assay on Vaccinia virus, 90 µM.
